T cell modulator – modulates CD8 T cell binding to vesicles | 2C CD8+ T cell-vesicle binding, flow cytometry; hits give low values | response (vesicle binding), % at 7 µM | actives 0.068% (n = 330,000) | AID 2052;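 active means response, share of CD8 T cells binding vesicles, and their 90th percentile fluorescence all below set limits, cut at about 80% in these data, passing the limit was not always enough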;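 further: values below 100% mean blocked vesicle binding to the CD8+ T cells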
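Read-out – percent CD8+ FL2 mean versus row control · System – murine 2C transgenic CD8+ T lymphocytes · Times – 1.5 h cell–vesicle binding at 37 °C, then 20 min icy labelling · Control set – naked vesicles low, QL9 vesicles with vehicle high · Detection – cytometric PE anti-B7-1 and Alexa647 anti-CD8 signals after 1% paraformaldehyde fixation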
MC4R barr agon – activates human MC4R beta-arrestin recruitment. U2OS MC4R beta-arrestin complementation, luminescence; percent of melanotan II response, DMSO zero. activation, % at 8.9 µM. actives 0.98% (n = 360,000). AID 540308;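 active means activation above a per-plate cutoff, the mean activation of sample wells on that plate plus 3 SD, cut at about 8% in these data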
EP2 antag – EP2 receptor (human) inhibition | P43116 | C6 glioma cells expressing human EP2, cAMP TR-FRET; cells stimulated with saturating PGE2 | inhibition, % at 25 µM | actives 0.52% (n = 260,000) | AID 1422;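 active means percent inhibition above 40 after rounding to a whole number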;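 further: rat C6 glioma host cells with rolipram phosphodiesterase inhibitor present; the protocol text gives 20 µM as final concentration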
Target sequence (P43116 whole entry, looked up): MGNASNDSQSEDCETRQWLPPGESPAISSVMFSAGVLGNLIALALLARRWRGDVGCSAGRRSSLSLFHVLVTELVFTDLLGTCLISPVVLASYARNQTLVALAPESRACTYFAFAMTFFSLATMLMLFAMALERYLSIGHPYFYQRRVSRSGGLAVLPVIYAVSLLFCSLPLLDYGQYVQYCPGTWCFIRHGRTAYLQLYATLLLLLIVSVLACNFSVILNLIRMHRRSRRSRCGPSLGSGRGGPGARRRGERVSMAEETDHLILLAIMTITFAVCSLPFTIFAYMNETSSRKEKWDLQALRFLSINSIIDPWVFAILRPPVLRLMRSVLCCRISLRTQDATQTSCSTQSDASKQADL
MC4R antagonist – human MC4R antagonism in cAMP assay; MC4R-expressing cells, MTII-stimulated cAMP, LANCE TR-FRET; inhibition, % at 6.5 µM; actives 0.48% (n = 360,000);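 active means inhibition above its plate's cutoff, the mean of tested wells on that plate plus 3 SD, cut at about 29% in these data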;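 further: 0% = Melanotan II alone and 100% = Melanotan II plus saturating MCL0020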
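Assay system: U2OS-MC4R stable cell line; Also added: Melanotan II; Technique: Eu-cAMP/anti-cAMP TR-FRET, emission 671 nm; Times: 30-min compound, 1-h challenge, 1-h detection, room temperature.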
EP2 mod – modulates human prostaglandin E2 receptor EP2 signaling | EP2-expressing cells, cAMP HTRF FRET, PGE2 co-stimulation | actives 0.83% (n = 260,000) | induction, % at 25 µM;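 active means compounds whose cAMP rise, as percent of the full-agonist control response, exceeds 60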;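 further: rat C6 glioma line stably carrying human EP2 under a CMV promoter; the protocol text gives 20 µM as final concentration; 100% = response of wells given 1 µM PGE2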
Exocytosis inh – blocks lytic granule exocytosis; TALL-104 LAMP-1 surface exposure, flow cytometry; cells stimulated with thapsigargin and PMA; inhibition, % at 10 µM; actives 0.66% (n = 360,000); AID 651702;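 active means inhibition above about 55%, limit read from the data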
An asterisk follows results filed as active; i = inactive; ? = inconclusive; nt = no result shown. Only some compounds are listed: those with a hit (about 2.6% of all), similar ones and a draw of the others.

SMILES | T cell modulator | MC4R barr agon | EP2 antag | MC4R antagonist | EP2 mod | Exocytosis inh
C#CCOCCOCCOCCNc1nc(N2CCN(C(=O)CCCCCCCCCCNC(=O)Cn3cc(C[C@@H](C)O)nn3)CC2)nc(N2CCN(C(=O)CCCCCCCCCCNC(=O)[C@H](CCCN=C(N)N)n3cc(C[C@@H](C)CC)nn3)CC2)n1 | 375 | -2 | nt | 42* | nt | 16
Nc1[nH]c(N=NC(=O)c2ccccc2O)c2ccccc12 | 328 | -2 | 10 | -7 | -40 | -2
CN(C)CCCN1CCC2(CCC(C(C)(C)C)CC2)CC1 | nt | nt | 51* | nt | 22 | nt
CCS(=O)(=O)c1ccc(NC(=O)c2ccccc2Cl)c(O)c1 | 186 | -3 | 8 | 9 | 7 | 2
Cc1ccc(NC(=O)CCc2c(C)[nH]c(=O)c(C#N)c2C)cc1 | 364 | -1 | nt | 17 | nt | -1
CCOC(=O)N(C)c1c(CC)nc2c(OCc3ccc(Cl)cc3Cl)cccn12 | nt | -3 | nt | 10 | nt | -10
COc1ccc(-c2csc(N(Cc3ccccc3)C(=O)COc3ccc(Cl)cc3)n2)cc1 | 487 | 0 | 10 | 2 | 2 | 2
Cc1cc(C)c(S(=O)(=O)c2ccccc2C)c(SCC(C)C)n1 | 178 | 2 | 18 | -1 | 48 | 16
O=C(O)CSc1ccc(-c2nc3ccccc3[nH]2)cn1 | nt | nt | 8 | nt | -32 | nt
COc1cc(C=O)ccc1OCc1ccccc1Br | 228 | -1 | 5 | 6 | 65* | 0
O=C(NCCC1=CCCCC1)c1c(O)nc2ccccn2c1=O | i | 0 | nt | 5 | nt | 1
Cc1csc(NC(=O)C2CCCN(S(=O)(=O)c3ccc4c(c3)oc(=O)n4C)C2)n1 (configuration not stated) | 665 | 1 | 9 | 19 | -11 | -2
CC(C)[C@@H]1CC[C@@H](C)C[C@H]1OC(=O)C[n+]1cc(-c2ccc(Cl)cc2)n2c1CCCCC2 | 308 | 59* | 9 | 4 | -18 | 20
N#Cc1cn(Cc2ccccc2)c2ccccc12 | 191 | -1 | 6 | -2 | 63* | -2
Cc1cc2cc(C)c(SCC(=O)NCc3ccc4c(c3)OCO4)nc2cc1C | nt | nt | 22 | nt | 85* | nt
S=C1NCN2CCN(CC2)CNC(=S)C(=S)NCN2CCN(CC2)CNC1=S | nt | nt | 48* | nt | -4 | nt
CC(=O)c1nn(-c2cccc(Br)c2)cc1C(=O)c1ccc2ccccc2c1 | 268 | 4 | 6 | 13 | -11 | -1
COc1ccc2[nH]c3c(N4CCN(Cc5ccc6c(c5)OCO6)CC4)ncnc3c2c1 | 242 | -1 | 60* | 8 | -80 | -4
O=C(Nc1ccc(C(=O)O)cc1)/C(=C/c1cccc(Br)c1)NC(=O)c1ccco1 | 221 | -2 | 5 | 6 | 63* | 2
O=[N+]([O-])c1cc2ncccc2c2ncccc12 | nt | -2 | nt | -2 | nt | 4
CCCCCN1CC(=O)N2[C@@H](Cc3c([nH]c4ccccc34)C2(C)C)C1=O | 261 | 0 | nt | -2 | nt | -4
O=C(NC1CC1)C1C2C=CC3(O2)C1C(=O)N(C1CCCC1)C3C(=O)NC1CCCCC1 (configuration not stated) | nt | nt | 9 | nt | 7 | nt
N#Cc1c(C#N)c(SSc2c(C#N)c(C#N)c(N)n2-c2ccccc2)n(-c2ccccc2)c1N | nt | 0 | nt | 7 | nt | 96*
CSc1ncccc1C(=O)OCC(=O)c1ccc(Cl)s1 | nt | 0 | nt | 10 | nt | -1
Cn1c(=S)c2[nH]c(SCCN3C(=O)c4ccccc4C3=O)nc2n(C)c1=O | nt | nt | 41* | nt | 21 | nt
SMILES | T cell modulator | MC4R barr agon | EP2 antag | MC4R antagonist | EP2 mod | Exocytosis inh
COc1cc(/C=C/C(=O)O)cc(S(=O)(=O)N(C)CCO)c1OC | 0.0* | 1 | 3 | -6 | 8 | -4
Cc1ccc(/C=C2/C(=O)N(c3ccccc3)C(=S)N2C)o1 | 218 | -3 | 9 | 7 | 3 | 83*
Cc1nc(SCC(=O)Nc2ccc(F)cc2)nc2c1CCCC2 | nt | nt | 54* | nt | -82 | nt
CCc1ccc2[nH]c(=O)c(CN(Cc3ccccc3OC)Cc3nnnn3C(C)(C)CC)cc2c1 | nt | nt | 22 | nt | 61* | nt
CCCOc1ccc(-c2c(C(=O)N/N=C/c3ccc(OC)cc3)nnn2-c2nonc2N)cc1 | 387 | -2 | 5 | 9 | 23 | 9
COc1ccc2c(c1)NC1(CCN(CC3=Cc4ccccc4OC3)CC1)c1cccn1-2 | nt | nt | 6 | nt | -56 | nt
Cc1cc(C)n2nc3nc(N4CCCCC4)nc(-c4ccco4)c3c2n1 | 485 | 0 | 13 | 20 | 22 | -4
CCc1cccc(CC)c1N(COC)C(=O)Cn1cnc2ccccc21 | 288 | -2 | 10 | 26 | 0 | -2
Cc1cc(=Nc2ccc3c(c2)c(N)cc(C)[n+]3C)nc(N)n1C | nt | nt | 42* | nt | 20 | nt
NC(N)=N/N=C/c1ccc(OCc2ccccc2Cl)cc1 | 165 | 22* | 96* | 2 | 33 | -15
Cc1cccc(NCC(=O)N/N=C/c2ccc(Br)cc2)c1 | 387 | 8.4* | 11 | 0 | -49 | 7
Cc1cc(NC(=O)c2ccc(C)s2)n(-c2nc3ccccc3[nH]2)n1 | 380 | 2 | 10 | 20 | 63* | 5
COc1ccc(CN=C(C)c2c(C(F)(F)F)[nH]n(-c3nc4ccccc4s3)c2=O)cc1 | 310 | -1 | 4 | 2 | -34 | 2
Cc1nnc(NC(=O)CN2CCN(Cc3ccccc3Cl)CC2)s1 | 375 | 0 | nt | -3 | nt | 0
O=S(=O)(c1ccc2c(c1)OCCO2)N1CCN(Cc2ccccc2)CC1 | 598 | 1 | 11 | 2 | -38 | 4
COc1ccc(-c2nc3c(c(=O)[nH]c(=O)n3Cc3ccccc3)n2C)cc1 | 605 | 0 | 9 | 4 | 52 | -4
C[N+](C)(C)CCCSc1nc2ccccc2[nH]1 | nt | nt | 42* | nt | 21 | nt
COc1ccc(NC(=O)N2CCC(c3nc(-c4cccnc4)n[nH]3)CC2)cc1 | nt | nt | nt | nt | -21 | nt
Nc1c(C(=O)OCC2CCCO2)c2nc3ccccc3nc2n1-c1ccc2c(c1)OCCO2 (configuration not stated) | 217 | nt | 80* | nt | -44 | nt
Nc1nnnn1/N=C/c1ccccc1 | 141 | 0 | nt | -3 | nt | ?
O=C(Nc1ccc(Cl)c(C(F)(F)F)c1)NC1CC2CCCC(C1)N2C1CC1 (configuration not stated) | 512 | 1 | 41* | 5 | nt | 4
CCOc1cc(/C=C(/C#N)c2nc3ccccc3[nH]2)ccc1Oc1ccc([N+](=O)[O-])cn1 | 264 | 3 | 7 | -5 | -6 | -2
